Assay outcomes as filed in PubChem BioAssay.
CHOP inh – inhibitors of CHOP induction in ER stress response; CHO-K1 CHOP-promoter luciferase, tunicamycin-induced, 15-18 h; inhibition, % at 10 µM; hit rate 3.8% among 220,000; AID 2732;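 active = compounds that reduced the stress-induced luciferase reporter signal by more than about 70% of percent inhibition, limit read from the data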;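 also: 0% = tunicamycin plus vehicle and 100% = wells without tunicamycin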
UPR XBP1 act – activators of adaptive arm of unfolded protein response (XBP1); CHO-XBP1 luciferase reporter, IRE1-XBP1 UPR activation, luminescence; percent of tunicamycin response, DMSO as zero; activation, % at 20 µM; hit rate 0.33% among 330,000; AID 463104;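 active = versus positive control, 20 µM dose yields 30% or more activation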;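 also: 100% = tunicamycin at 10 µg/mL and 0% = DMSO only wells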
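Signal: luciferase luminescence; Assay system: CHO-XBP1 luciferase reporter cells; Amount: one thousand reporter cells per well; Dosing: 20 µM single concentration, DMSO 1%; Benchmarks: high control tunicamycin 10 µg/mL final, low control DMSO vehicle only; Schedule: 6 h compound exposure at 37 °C, 5% CO2; Evaluation: percent activation relative to tunicamycin reference.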
FXN GAA850 act – activators of GAA850 frataxin (FXN) promoter | HEK293 lucGAA850 FXN promoter luciferase reporter, 24 h; percent of 10 µM SAHA response | activation, % at 6 µM | hit rate 0.56% among 360,000 | AID 540364;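 active = activation above the average of all compounds screened plus 3 SD, cutoff fixed separately per campaign, cut at about 7.5% in these data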;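 also: 0% = DMSO wells and 100% = 10 µM SAHA wells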
UPR CHOP act – activators of apoptotic arm of unfolded protein response (CHOP); CHO-CHOP luciferase reporter, UPR activation, luminescence; percent of tunicamycin response over DMSO baseline; hit rate 0.34% among 330,000; activation, % at 10 µM;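 active = at 10 µM dose, activation of 40% or more, normalized to positive control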;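 also: 100% = tunicamycin at 10 µg/mL and 0% = DMSO alone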
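measured by = luciferase luminescence | assay system = CHO-CHOP cells, stable luciferase reporter of PERK-eIF2a-CHOP signalling | amount = 500 reporter cells seeded per well | timing = 6 h compound exposure at 37 °C after overnight seeding | controls = positive tunicamycin 10 µg/mL, negative DMSO alone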
Active calls of the source: *. Many of the other results were omitted from the sample, so hits are more common in it than they were.

`CCCCN(C)c1c(C)nc2ccc(C(=O)N(C)Cc3ccco3)cn12` gave FXN GAA850 act -0.6.
For OC1c2c(F)cccc2N=C2CCCCN21 (centres undefined) the results were FXN GAA850 act -0.2.
`Cc1ccc(S(=O)(=O)Nc2nc3ccccc3nc2Nc2cccc(S(=O)(=O)N3CCCC3)c2)cc1` gave CHOP inh 31.1, UPR XBP1 act 0.1, FXN GAA850 act 3.1 and UPR CHOP act 2.4.
`COc1ccc(N2CCN(C(=O)c3ccc(C(C)(C)C)cc3)CC2)cc1` gave CHOP inh 84.5*, UPR XBP1 act 0.2, FXN GAA850 act 0.7 and UPR CHOP act 0.4.
For C/C(=C\c1ccc(N)cc1)c1nc2ccccc2[nH]1 the results were UPR XBP1 act 1.1, FXN GAA850 act 3.5 and UPR CHOP act 6.2.
CCc1ccc(Nc2nc(N)nc(CSc3nc4ccccc4s3)n2)cc1 was read as CHOP inh 72.9*, UPR XBP1 act 0.8, FXN GAA850 act -0.4 and UPR CHOP act 1.9.
Screening Cc1nc(N)nc(N)c1/C=C/C(C)(C)c1ccc(Cl)cc1 returned CHOP inh 76.9* and FXN GAA850 act -9.1.
Screening COc1cc(Cl)c(C)cc1NC(=O)c1ccc(NS(=O)(=O)c2ccc(F)c(F)c2)cc1 returned CHOP inh 78.7*, UPR XBP1 act 1.4, FXN GAA850 act -0.8 and UPR CHOP act -1.6.
Screening COC(=O)c1c(-c2cccs2)csc1NC(=O)CN1CCOCC1 returned CHOP inh 73.9*, UPR XBP1 act 0.2, FXN GAA850 act 7.1 and UPR CHOP act -1.8.
For CC(C)(C)C(=O)/C(=C/c1ccncc1)n1cncn1 the results were CHOP inh 84.6*, UPR XBP1 act -6.1, FXN GAA850 act -14.9 and UPR CHOP act 25.4.
`Cc1ccc(S(=O)(=O)Nc2ccc(O)c3ncccc23)cc1` gave CHOP inh 72.7*, UPR XBP1 act -1.4, FXN GAA850 act 0.7 and UPR CHOP act -0.9.
Cc1cccc([C@@H]2[C@@H]3C(=O)N(Cc4ccccc4)C(=O)[C@@H]3[C@]3(CC(C)C)C(=O)N(c4cccc(F)c4)C(=O)N23)c1 was read as UPR XBP1 act -2.2, FXN GAA850 act -1.9 and UPR CHOP act 4.8.
For O=C(/C(=C/O)N=Nc1ccccc1)c1ccc(Cl)cc1 the results were CHOP inh 92.4*, UPR XBP1 act 4.8, FXN GAA850 act 1.9 and UPR CHOP act 3.5.
Screening CC(=O)Nc1ccccc1-c1cccc2nccn12 returned FXN GAA850 act 0.7.
For CC(C)(C)c1ccc(C(=O)N2CCC2(C)C(=O)NS(=O)(=O)c2ccc(C#N)cc2)cc1 (centres undefined) the results were FXN GAA850 act 0.5.
COc1ccc(C(NC(=O)C(C)C)c2ccc3cccnc3c2O)cc1 (centres undefined) was read as CHOP inh 78.8*, UPR XBP1 act 6.4, FXN GAA850 act -12.7 and UPR CHOP act -0.1.
COc1ccc(-c2cnnn2-c2ccc(NC(=O)c3ccc(S(=O)(=O)N4CCCCC4)cc3)cc2)cc1OC was read as CHOP inh 77.6*, UPR XBP1 act 18.6, FXN GAA850 act 6.7 and UPR CHOP act 0.6.
`Cc1cnc(C=O)c2cccc([N+](=O)[O-])c12` gave FXN GAA850 act -0.4.
For CCC(=O)NC(Cc1ccccc1)c1nc2ccccc2[nH]1 (centres undefined) the results were UPR XBP1 act -5.4, FXN GAA850 act 1.1 and UPR CHOP act 2.7.
Screening O=C(NCC(F)(F)F)c1ccc2sc([C@@H]3O[C@H](CO)[C@H](O)[C@H](O)[C@H]3O)nc2c1 returned FXN GAA850 act 1.1.
Screening COc1ccc(/C=N/NC(=O)c2ccoc2C)cc1COc1c(C)cccc1C returned CHOP inh 87.7*, UPR XBP1 act 8.7, FXN GAA850 act 1.7 and UPR CHOP act 18.2.
O=C(NCC1(c2ccccc2)CCCC1)c1ccc(Br)cc1 was read as CHOP inh 74.4*, UPR XBP1 act -1.0, FXN GAA850 act 1.6 and UPR CHOP act 1.4.
Cc1cc(C)c(C)c(OCC(=O)NCC2CCCO2)c1 (centres undefined) was read as CHOP inh 34.1, UPR XBP1 act 2.3, FXN GAA850 act -1.2 and UPR CHOP act 1.9.
CCCN1C(=O)/C(=C/c2ccc(N3CCOCC3)cc2)NC1=S was read as CHOP inh -17.3, UPR XBP1 act 0.2, FXN GAA850 act 2.2 and UPR CHOP act 2.5.
For CCCCN(CCCNC(=O)CN1C(=O)COc2ccccc21)c1ccccc1 the results were CHOP inh 73.8*, UPR XBP1 act -2.2, FXN GAA850 act -2.8 and UPR CHOP act 0.5.
`CCCCN(C)C(=O)c1ccc(Nc2nc(C(N)COCc3ccccc3)cs2)nc1` (centres undefined) gave FXN GAA850 act -0.5.
Screening CC1(C(=O)Nc2cccc(C#N)c2)CCN1C(=O)Cc1ccc(-c2ccccc2)cc1 (centres undefined) returned FXN GAA850 act -3.7.
Screening Cc1cc(C)nc(SCc2ccc(C(=O)N/N=C/c3ccncc3)cc2)n1 returned CHOP inh -8.8, UPR XBP1 act 4.3, FXN GAA850 act 2.6 and UPR CHOP act -1.4.
COc1ccc(Cc2nc3ccc(C(=O)NCCc4ncccc4C)cc3o2)cc1OC was read as FXN GAA850 act 0.9.
For CCCNC(=O)COC(=O)c1ccccc1OCC(=O)Nc1ccc(Br)cc1 the results were CHOP inh 80.0*, UPR XBP1 act -0.9, FXN GAA850 act 1.3 and UPR CHOP act 6.9.
O=C(Nc1cccnc1)c1c(O)c2cccc3c2n(c1=O)CC3 was read as CHOP inh 80.2*, UPR XBP1 act 3.8, FXN GAA850 act 1.6 and UPR CHOP act 0.8.
CC1(C(=O)NCc2cccs2)CCN1CCc1ccccc1 (centres undefined) was read as FXN GAA850 act 0.8.
`O=C(Nc1ccnn1C1CCN(C(=O)c2cccnc2)CC1)c1cccc(F)c1` gave FXN GAA850 act 0.0.
Screening CCOC(=O)C1=C(N)Oc2cc(O)ccc2C1c1ccc([N+](=O)[O-])cc1 (centres undefined) returned CHOP inh 94.3*, UPR XBP1 act -2.2, FXN GAA850 act 0.5 and UPR CHOP act 0.4.
Cc1noc(C)c1S(=O)(=O)N(CC(=O)Nc1ccc2c(c1)OCO2)c1ccc(C(C)C)cc1 was read as CHOP inh 80.7*, UPR XBP1 act 0.3, FXN GAA850 act 2.2 and UPR CHOP act 7.2.
`O=S(=O)(c1cc(Cl)cc(Cl)c1)N1CCCC1c1nc2ccccc2s1` (centres undefined) gave CHOP inh 70.2*, UPR XBP1 act 0.9, FXN GAA850 act 2.1 and UPR CHOP act 0.3.
Screening Cc1ccc(/C=C2/NC(=O)N(Cc3ccc(Br)cc3)C2=O)o1 returned CHOP inh 104.7*, UPR XBP1 act -2.9, FXN GAA850 act 6.0 and UPR CHOP act 1.8.
